Screening results (PubChem)
A selection: hits, their analogues and other compounds. The true share with any hit is near 2.2%.
miR122 inh – miR-122 Renilla sensor signal increase in Huh7, primary screen, miR-122 inhibitor project, cell-based, single point, plate reader; 0.3% of 340,000 active; activation (reporter increase), % at 12.5 µM; Huh7 miR-122 Renilla luciferase sensor, 48 h; neutral wells = 0, positive control = 100;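 active = mean replicate activation score at least 90 and every replicate individually at or above 90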;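 note: higher luciferase means less miR-122 activity so hits act as miR-122 inhibitors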
NR2E3 ag-1 – NR2E3 agonists in two-hybrid cells, primary screen, cell-based, luminescence, CHO-S, Gal4-NCOR/VP16-NR2E3; Photoreceptor-specific nuclear receptor (Homo sapiens), Q9Y5X4; luciferase; inhibition of corepressor binding, % at 3.98 µM; 0.35% of 360,000 active;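 active = inhibition above the mean of all tested compounds plus 3 SD, cut at about 70% in these data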;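 note: higher means lower luciferase signal from less NR2E3 corepressor binding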
Target sequence (Q9Y5X4 whole entry, looked up, the tested form may be a part): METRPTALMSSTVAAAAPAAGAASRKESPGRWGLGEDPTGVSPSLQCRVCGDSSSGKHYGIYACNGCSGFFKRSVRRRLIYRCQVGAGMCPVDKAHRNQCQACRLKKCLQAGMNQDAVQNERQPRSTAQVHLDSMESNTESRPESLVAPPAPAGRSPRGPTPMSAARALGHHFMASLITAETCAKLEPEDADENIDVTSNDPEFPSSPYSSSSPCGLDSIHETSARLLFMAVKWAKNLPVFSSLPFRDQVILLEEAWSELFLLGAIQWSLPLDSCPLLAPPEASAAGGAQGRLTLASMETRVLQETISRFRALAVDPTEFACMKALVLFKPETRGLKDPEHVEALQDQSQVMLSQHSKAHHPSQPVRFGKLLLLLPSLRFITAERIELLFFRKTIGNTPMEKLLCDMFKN
Jurkat NFkB inh – inhibitors of induced NF-kB luciferase reporter, primary screen, TCR NF-kB activation inhibitor project, cell-based, luminescence, uHTS; 0.53% of 330,000 active; inhibition, % at 4 µM; Jurkat, PMA/ionomycin-induced NF-kB luciferase reporter; AID 435003, 2010; in the data active = inhibition above about 50%
697 NFkB inh – inhibitors of PMA/ionomycin-induced NF-kB reporter, 697 cells, primary screen, B-cell NF-kB inhibitor project, cell-based, luminescence, uHTS. AID 435022, 2010. 0.33% of 330,000 active. inhibition, % at 4 µM. 697 B-cell NF-kB luciferase reporter, 16 h; in the data active = inhibition above about 35%
FGF22 binding – binders of human FGF22 protein, primary screen, FGF22 synaptogenesis inhibitor project, biophysical, thermal shift, single point. recombinant FGF22 thermal shift, SYPRO orange fluorescence; percent of sucrose octasulfate shift, DMSO zero. activity (Tm shift, normalised), % at 9.99 µM. 1.5% of 340,000 active;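 active = mean Tm shift, scaled 0 neutral to 100 positive control, at about 1.3% or above, every replicate too, limit read from the data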
Target sequence (Q9HCT0 whole entry, looked up): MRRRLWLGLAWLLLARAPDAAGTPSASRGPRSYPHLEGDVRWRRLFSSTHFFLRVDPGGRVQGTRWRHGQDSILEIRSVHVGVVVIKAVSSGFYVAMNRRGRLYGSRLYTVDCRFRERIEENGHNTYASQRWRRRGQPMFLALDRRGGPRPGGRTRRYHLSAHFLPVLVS
NR2E3 ag-2 – inhibitors of NR2E3-RetCOR corepressor binding, primary screen, NR2E3 agonist project, biochemical, TR-FRET, GST-NR2E3, biotin-RetCOR | Photoreceptor-specific nuclear receptor (Homo sapiens), Q9Y5X4 | AID 2300, 2010 | 1536-well | inhibition of corepressor binding, % at 4.78 µM | 0.12% of 320,000 active;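 active = percent inhibition above the cutoff of mean plus 3 SD of all tested compounds, set per screening campaign, cut at about 20% in these data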
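Material – GST-tagged NR2E3 plus biotinylated RetCOR corepressor · Quantity – NR2E3 fusion 1.35 nM · Times – 5 h incubation at 4 °C · Medium – pH 7.5 Tris-based buffer · Technique – TR-FRET, Eu(K)-anti-GST donor, streptavidin-D2 acceptor, ex 340, em 617/671 nm · Benchmarks – high control biotin, low control 0.6% DMSO · Format – 1536-well plates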
Jurkat NFkB conf – PMA/ionomycin-induced NF-kB reporter inhibitors, Jurkat retest, confirmation, T-cell NF-kB inhibitor project, cell-based, luminescence, single concentration | 27% of 2,700 active | Jurkat NF-kB luciferase, 16 h | inhibition, % at 4 µM | shares compounds with Jurkat NFkB inh;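 active = inhibition reaching about 45% at 4 µM in either replicate, limit read from the data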
697 NFkB conf – PMA/ionomycin-induced NF-kB reporter inhibitors, 697 retest, confirmation, B-cell NF-kB inhibitor project, cell-based, luminescence, single concentration; shares compounds with 697 NFkB inh; 697 B-cell NF-kB luciferase, 16 h; inhibition, % at 4 µM; 35% of 2,000 active; AID 449746, 2010; in the data active = inhibition mostly above about 28%, no sharp cut-off; inactive = mostly below about 22%
NR2E3 ag confirm – NR2E3 agonist confirmation in cells, cell-based, luminescence, CHO-S two-hybrid; shares compounds with NR2E3 ag-1; CHO-S mammalian two-hybrid NR2E3-NCOR, luciferase luminescence; inhibition, % at 3.98 µM; 51% of 2,300 active; AID 624378, 2012;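 active = average inhibition above a cutoff equal to the mean inhibition of all tested compounds plus one SD, cut at about 70% in these data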
VP16 counter – GAL4-VP16 reporter modulators, confirmation, counter-screen for NR2E3 agonist project, cell-based, luminescence, CHO-S, high throughput; shares compounds with NR2E3 ag-1; CHO-S GAL4-VP16 luciferase reporter; inhibition, % at 3.98 µM; 29% of 2,300 active; AID 624379, 2012;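 active = mean inhibition above a cutoff equal to the average over all tested compounds plus one standard deviation, cut at about 70% in these data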;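 note: luciferase from a UAS reporter driven by GAL4-VP16 transactivation; higher means less reporter light so more repression of VP16 activity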
Numbers stand for hits; . = inactive; / = no result given.

SMILES | miR122 inh | NR2E3 ag-1 | Jurkat NFkB inh | 697 NFkB inh | FGF22 binding | NR2E3 ag-2 | Jurkat NFkB conf | NR2E3 ag confirm | VP16 counter | others
CCN1/C(=C/c2ccc3cc(C)ccc3[n+]2CC)Sc2cc(C)c(C)cc21 | . | 90 | 93 | 65 | . | / | 74 | 99 | 87 | 697 NFkB conf=80
CCS(=O)(=O)Nc1ccc2c(c1)C(=O)N(C)C[C@@H](OC)[C@H](C)CN(C(=O)CN(C)C)[C@@H](C)CO2 | . | / | / | / | . | / | / | / | /
COc1ccc(-[n+]2c(C)cc(/C=C3\Sc4ccccc4N3C)cc2C)cc1 | / | 93 | 86 | 100 | . | . | . | 99 | 92 | 697 NFkB conf=.
CCN1/C(=C/c2ccc3cc(C)ccc3[n+]2CC)Sc2ccccc21 | / | 91 | 96 | 86 | . | . | 69 | 99 | 89 | 697 NFkB conf=49
O=C1C=CC(O)(c2cc(=O)c3c(O)cc(O)cc3o2)C=C1 | / | . | 88.9 | . | . | . | 70.8 | . | . | 697 NFkB conf=.
COc1cc(SC)ccc1C(=O)Nc1ccccn1 | . | . | . | . | . | . | . | / | /
CCOC(=O)c1sc(NC(=O)Nc2ccccc2F)nc1C | . | . | . | . | / | . | / | / | / | 697 NFkB conf=.
Cc1nc(SCC(=O)Nc2nc3ccccc3s2)c(C#N)c(C)c1C | / | 93 | 90 | . | . | . | 89 | 84 | 81
CC[C@@]1(O)C(=O)OCc2c1cc1n(c2=O)Cc2cc3c(N)cccc3nc2-1 | / | 82 | 81 | 77 | . | . | 84 | 88 | . | 697 NFkB conf=.
CCc1cccc2sc(N3CCN(C(=O)c4ccc([N+](=O)[O-])o4)CC3)nc12 | . | 90 | 51 | . | / | . | . | 76 | .
Cc1ccc(C(=O)NC(=C(Cl)Cl)S(=O)(=O)c2ccc(C)cc2)cc1 | / | . | . | . | / | . | / | / | /
CN(C)CC#Cc1ccc([C@H]2[C@@H](CO)N3CCCCN(C(=O)Nc4cc(F)ccc4F)C[C@H]23)cc1 | . | / | / | / | . | / | / | / | /
O=C(O)c1nn(CCOc2c(Cl)cccc2Cl)c(=O)c2ccccc12 | / | . | . | . | . | . | / | / | / | 697 NFkB conf=.
Cc1cc(C(F)(F)F)c(C#N)c(SCC(=O)Nc2nc3ccccc3s2)n1 | . | . | . | . | . | . | / | / | / | 697 NFkB conf=.
CC(=O)Nc1ccc(Nc2nc(-c3sc(NC(C)=O)nc3C)cs2)cc1 | . | . | . | 41 | . | . | / | / | / | 697 NFkB conf=26
COc1ccc(OC)c2c1C(=O)C(Cl)=C(Cl)C2=O | . | 102 | 60 | . | . | . | 68 | 99 | .
CC1=Nc2ccccc2/C1=C/c1nc(-c2ccc(C)s2)oc1O | / | . | . | . | . | . | / | / | /
CCc1sc(C(=O)Nc2cccc(-n3cnnn3)c2)cc1C | / | . | . | 37 | . | . | / | / | / | 697 NFkB conf=39
Cc1noc(C)c1NC(=O)N(C)C[C@H]1OCCCC[C@@H](C)Oc2ccc(NC(=O)c3ccccc3)cc2C(=O)N([C@@H](C)CO)C[C@@H]1C | . | / | / | / | / | / | / | / | /
O=C1N(c2ccccc2)C[C@@H]2C[C@@H](c3cc4ccccc4o3)N3CCC[C@@]123 | / | 78 | 72 | . | . | / | . | 99 | 85
CC(Nc1ncnc2ccccc12)c1ccccc1 (stereo not given) | / | 75 | 50 | . | . | . | 63 | 96 | 91
CC(C)Oc1cccc(C(=O)Nc2ccc(Br)cc2F)c1 | / | . | . | . | . | . | . | / | /
CO[C@H]1CN(C)C(=O)c2ccc(NC(=O)CC(F)(F)F)cc2OC[C@@H](C)N(C(=O)C2CCCCC2)C[C@@H]1C | / | / | / | / | . | / | / | / | /
O=C(CCNC(=O)c1ccccc1Cl)NCCCSc1ccccc1 | . | . | . | . | . | . | / | / | /
Cc1ccccc1NC1=C/C(=N\S(=O)(=O)c2cccs2)c2ccccc2C1=O | . | . | 51 | . | / | . | 84 | 100 | 99
SMILES | miR122 inh | NR2E3 ag-1 | Jurkat NFkB inh | 697 NFkB inh | FGF22 binding | NR2E3 ag-2 | Jurkat NFkB conf | NR2E3 ag confirm | VP16 counter | others
O=C(c1ccccn1)N1CC[C@@H]2[C@H](CO)Nc3ccc(Br)cc3[C@@H]21 | . | / | / | / | . | / | / | / | /
COc1ccc2c3c(n(C)c2c1)[C@H](CO)N(C(=O)CN1CCOCC1)CC31CN(C)C1 | / | / | / | / | . | / | / | / | /
COc1ccc(-c2ccc3n(c2=O)C[C@@H]2[C@@H](CO)[C@H](C(=O)N(C)C)N(CC4CCOCC4)[C@H]32)cc1 | . | / | / | / | . | / | / | / | /
NC(=O)Cc1ncc(C(F)(F)F)cc1Cl | / | . | . | . | . | . | / | / | /
Cc1noc(C)c1NC(=O)NCC[C@H]1CC[C@H](NC(=O)c2ccccc2)[C@@H](CO)O1 | / | / | / | / | . | / | / | / | /
COc1ccc(CCNc2c(C)c(C)nc3ncnn23)cc1 | . | 93 | 70 | 89 | . | . | 65 | 94 | 75 | 697 NFkB conf=54
O=C(Nc1ccc([N+](=O)[O-])cc1)C(=O)Nc1cccc(C(=O)O)c1 | . | . | 56 | 46 | . | . | 67 | / | / | 697 NFkB conf=23
CCOC(=O)c1cnc2c(-c3ccccc3)cnn2c1N | . | . | . | . | / | . | . | / | /
Cc1cc(NCc2ccccc2)nc(N2CCOCC2)n1 | . | . | . | . | / | . | / | / | /
CCOC(=O)N=Nc1c2ccccc2c2nc3no[nH]c3nc12 | . | 89 | 60 | . | . | / | 98 | 99 | 100
O=C(NNc1ccnc2cc(Cl)ccc12)C1CCCCC1 | / | . | 69 | . | . | . | 64 | 97 | 87
Cc1sc2ncnc(N3CCN(CCOc4ccc(Cl)cc4)CC3)c2c1C | . | 99 | 57 | 56 | . | . | . | 95 | 86 | 697 NFkB conf=35
